Several values for one entry are separate records, joined by “and”; a condition that tells them apart may be missing. Identical values can stand only once. Like-named read-outs stand apart in the source and are kept apart here. Marks after values point to notes of the source that are not given here.
Columns and labels:
[1] = type: in vivo, healthy subjects (human); details: for Geometric Mean Ratio (90%CI) of AUClast / Geometric Mean Ratio (90%CI) of Cmax / Geometric Mean Ratio (90%CI) of AUCinf: istradefylline + rifampin vs istradefylline alone; for AUC(0-t): AUClast
Method in brief: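 Crossover in 20 healthy humans. Single oral 40 mg tablet of the test compound given after ≥8 h fast, alone (period 1) or on day 8 of rifampin 600 mg once daily (days 1–20, dosed 2 h after test compound). Venous plasma sampled predose to 312 h. Noncompartmental AUClast and AUCinf, reported as geometric means and geometric mean ratios with 90% CI.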

Safety and tolerability = type: in vivo, healthy subjects (human); details: for Subjects who experienced AEs: 20 subjects
[2] = ref data on file; Kyowa Kirin Pharmaceutical Development, Inc.; cited from earlier work
[3] = ref data on file; Kyowa Kirin Pharmaceutical Development, Inc.; cited from earlier work; remark: listed apart in the source
[4] = cited from earlier work
[5] = test system: cytochrome P450 (CYP) isoenzymes; details: ref data on file; Kyowa Kirin Pharmaceutical Development, Inc.; cited from earlier work
[6] = in those who received various CYP3A4 inhibitors; 1449 healthy subjects and PD patients; cited from earlier work
[7] = coadministration of ketoconazole, healthy subjects; cited from earlier work
P‐glycoprotein (P‐gp) = details: ref data on file; Kyowa Kirin Pharmaceutical Development, Inc.; cited from earlier work
[8] = doses of 20 and 40 mg/day; cited from earlier work
A2A receptor = details: A2A vs A1, A2B, A3; cited from earlier work
[9] = istradefylline 40 mg + steady-state rifampin 600 mg/day, arithmetic mean (SD)
[10] = istradefylline 40 mg alone, arithmetic mean (SD)
[11] = ln-transformed, istradefylline 40 mg + rifampin 600 mg/day, geometric mean (CV%)
[12] = ln-transformed, istradefylline 40 mg alone, geometric mean (CV%)
[13] = metabolite-to-parent ratio, istradefylline 40 mg alone, arithmetic mean (SD)
[14] = during administration of the substance alone
[15] = healthy subjects, independent of dose

## CCn1c(=O)c2c(nc(/C=C/c3ccc(O)c(OC)c3)n2C)n(CC)c1=O [M1 metabolite, 4′‐O‐monodesmethylated derivative of istradefylline]
[1]; generally
  Exposure of metabolite in plasma as share of total drug exposure: < 9%
[1]; [9]
  AUCinf: 159 (47.6) ^b ng·h/mL
  AUClast: 118 (44.3) ng·h/mL
  t1/2: 17.6 (4.95) ^b h
[1]; istradefylline 40 mg + steady-state rifampin 600 mg/day, median (min, max)
  Tmax: 3.0 (1.0, 6.0) h
[1]; [10]
  AUClast: 123 (77.6) ng·h/mL
[1]; istradefylline 40 mg alone, median (min, max)
  Tmax: 3.5 (2.0, 12.0) h
[1]
  Geometric Mean Ratio (90%CI) of AUClast: 1.04 (0.90–1.21)
  Geometric Mean Ratio (90%CI) of Cmax: 1.79 (1.59–2.01)
[1]; listed as istradefylline M1
  Geometric Mean Ratio (90%CI) of AUClast: 1.04
  Geometric Mean Ratio (90%CI) of Cmax: 1.79
[1]; istradefylline alone or with rifampin (M8: except M/P ratio for Cmax after coadministration)
  All M/P ratios: < 9%
[1]; ln-transformed data
  Change in AUClast during rifampin coadministration (GMR comparison): +4%
  Change in Cmax during rifampin coadministration (GMR comparison): +79%
[1]; [11]
  AUClast, geometric mean: 110 (41.8) ng·h/mL
  Cmax, geometric mean: 7.0 (29.0) ng/mL
[1]; [12]
  AUClast, geometric mean: 105 (61.4) ng·h/mL
  Cmax, geometric mean: 3.90 (46.3) ng/mL
[1]; [13]
  M/P ratio (AUClast): 0.0134 (0.0078)
  M/P ratio (Cmax): 0.0241 (0.0045)
[1]; plasma, single oral istradefylline 40 mg alone, arithmetic mean (SD)
  Cmax: 4.34 (2.49) ng/mL

## CO[C@H]1/C=C/O[C@@]2(C)Oc3c(C)c(O)c4c(O)c(c(/C=N/N5CCN(C)CC5)c(O)c4c3C2=O)NC(=O)/C(C)=C\C=C\[C@H](C)[C@H](O)[C@@H](C)[C@@H](O)[C@@H](C)[C@H](OC(C)=O)[C@@H]1C [rifampin, reference compound]
Safety and tolerability; [14]
  Subjects who experienced AEs: 85%
Safety and tolerability; subjects receiving rifampin
  Subjects with chromaturia: 70%

## CCn1c(=O)c2c(nc(/C=C/c3ccc(OC)c(OC)c3)n2C)n(CC)c1=O [Istradefylline]
[1]; during coadministration of steady-state oral rifampin 600 mg/day
  Decrease in istradefylline exposure based on AUC values: ~80%
[1]; human, plasma, oral, 40 mg
  Cmax: 171 ng/mL
  Tmax: 2 h
  Vd/F: 515 L
  half-life: 94.8 h
[1]; human, plasma, oral, 40 mg, geometric mean, ln-transformed, istradefylline 40 mg alone, geometric mean (CV%)
  AUC(0-t): 9460 ng·h/mL
[1]; human, plasma, oral, 40 mg, istradefylline 40 mg alone, arithmetic mean (SD)
  AUC(0-t): 9850 ng·h/mL
[1]; human, plasma, po, 40 mg
  Cmax: 181 ng/mL
[1]; [9]
  CL/F: 20.6 (6.7) L/h
[1]; [10]
  CL/F: 4.0 (1.5) L/h
[1]; istradefylline 40 mg alone, arithmetic mean (SD), listed as istradefylline
  CL/F: 4.0 L/h and 4.00 L/h
[1]
  Geometric Mean Ratio (90%CI) of AUCinf: 0.19 (0.18–0.20)
  Geometric Mean Ratio (90%CI) of AUClast: 0.21 (0.19–0.22)
  Geometric Mean Ratio (90%CI) of Cmax: 0.55 (0.49–0.62)
[1]; listed as istradefylline
  Geometric Mean Ratio (90%CI) of AUCinf: 0.19
  Geometric Mean Ratio (90%CI) of AUClast: 0.21
  Geometric Mean Ratio (90%CI) of Cmax: 0.55
Safety and tolerability; during administration of istradefylline + rifampin
  Subjects who experienced AEs: 25%
Safety and tolerability; [14]
  Subjects who experienced AEs: 20%
Safety and tolerability; given alone or in combination with rifampin
  Tolerability: well tolerated
Safety and tolerability; while receiving istradefylline alone, mild, transient disturbance in attention, asthenia, intermittent dizziness
  Treatment-related AEs (considered related to istradefylline): single subject
[2]
  Aqueous solubility: poor aqueous solubility
[3]
  Bound to plasma protein: ~98%
[4]; healthy subjects and PD patients
  Dose proportionality of exposure (Cmax and AUC): directly proportional to istradefylline dose (up to 80 mg)
[4]; [15]
  Apparent clearance (CL/F): 4.1 to 6.0 L/h
  Apparent volume of distribution (Vz/F): 448 to 557 L
  Terminal elimination half-life (t1/2): 67 to 95 h
[5]
  CYP isoenzymes partly involved in metabolism: CYP1A2, 2B6, 2C8, 2C9, 2C18, and 2D6*1
  Main CYP isoenzymes involved in metabolism: CYP1A1, 3A4, and 3A5
[6]
  Increase in AUC during the dosing interval at steady state (AUCss): 38%
[7]
  Increase in AUCinf: 2.5 fold
P‐glycoprotein (P‐gp)
  P-gp substrate: not a P‐gp substrate
[8]
  OFF time in PD patients: statistically significant improvement in OFF time
A2A receptor
  In vitro affinity, selectivity among adenosine receptor subtypes: higher in vitro affinity toward the A2A receptor than for A1, A2B, and A3 receptors

From publication PMC5811788 (Journal of Clinical Pharmacology, 2017)
